# According to ChEMBL document CHEMBL3734651, “Synthesis of dihydropyrimidine α,γ-diketobutanoic acid derivatives targeting HIV integrase” (Eur J Med Chem, 2015):
# Columns and labels:
# [1] = biological target: T1, Human immunodeficiency virus type 1 integrase (Human immunodeficiency virus 1, UniProt Q7ZJM1); test: Inhibition of recombinant HIV-1 integrase 3'-processing activity expressed in Escherichia coli BL21(DE3) cells using 32P-labeled DNA substrate after 1 hr by densitometric analysis
# Procedure, shortened: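 Reaction run 1 h at 37 °C, then stopped with an equal volume of formamide loading buffer containing 1% SDS, 0.25% bromophenol blue and xylene cyanol. Products resolved on 16% denaturing polyacrylamide sequencing gels; dried gels imaged. Value reported as the concentration giving 50% inhibition.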
# [2] = biological target: T1, Human immunodeficiency virus type 1 integrase; test: Inhibition of recombinant HIV-1 integrase stand transfer activity expressed in Escherichia coli BL21(DE3) cells using 32P-labeled DNA substrate after 1 hr by densitometric analysis
# [3] = tested on: Human immunodeficiency virus 1; test: Antiviral activity against HIV1 infected in human peripheral blood mononuclear cells assessed as inhibition of reverse transcriptase activity incubated for 6 days; assay type: functional, organism-based; conditions: Human immunodeficiency virus 1, 144 h
# PBMC = test: (§1) Cytotoxicity against human PBMC assessed as reduction in cell growth incubated for 5 days by CellTiter 96 AQueous One Solution cell proliferation assay; assay type: cell-based; conditions: pbmc, 120 h
# CCRF-CEM = test: (§2) Cytotoxicity against human CEM cells assessed as reduction in cell growth incubated for 5 days by CellTiter 96 AQueous One Solution cell proliferation assay; assay type: cell-based; conditions: ccrf-cem, 120 h
# Vero = test: (§3) Cytotoxicity against African green monkey Vero cells assessed as reduction in cell growth incubated for 5 days by CellTiter 96 AQueous One Solution cell proliferation assay; assay type: cell-based; conditions: chlorocebus sabaeus, vero, 120 h
# [4] = as §1; assay type: cell-based; conditions: PBMC (peripheral blood mononuclear cells)
# [5] = as §2; assay type: cell-based, CCRF-CEM; conditions: CEM (CCRF-CEM) cells
# [6] = as §3; assay type: cell-based; conditions: chlorocebus sabaeus, Vero cells
# T1 sequence (Q7ZJM1 whole entry): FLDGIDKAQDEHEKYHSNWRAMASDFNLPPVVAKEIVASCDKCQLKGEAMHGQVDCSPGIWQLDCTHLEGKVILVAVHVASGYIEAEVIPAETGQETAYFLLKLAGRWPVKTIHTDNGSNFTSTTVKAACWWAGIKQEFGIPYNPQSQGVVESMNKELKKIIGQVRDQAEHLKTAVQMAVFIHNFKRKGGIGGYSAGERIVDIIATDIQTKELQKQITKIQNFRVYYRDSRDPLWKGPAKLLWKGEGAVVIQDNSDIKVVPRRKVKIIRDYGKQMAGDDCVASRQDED
Compound,IC50 [1] [µM],IC50 [2] [µM],other results
CCOC(=O)c1c(-c2ccccc2)nc(SCc2ccc(C(=O)/C=C(\O)C(=O)O)cc2)nc1-c1ccc(OC)cc1,23,1.2,
CCOC(=O)c1c(-c2ccccc2)nc(=O)n(Cc2ccc(C(=O)/C=C(\O)C(=O)OC(C)C)cc2)c1CC,,,EC50 [3]: > 100 µM; CC50 (PBMC): > 100 µM; CC50 (CCRF-CEM): 21.4 µM; CC50 (Vero): > 100 µM
CCOC(=O)c1c(-c2ccccc2)nc(=O)n(Cc2ccc(C(=O)/C=C(\O)C(=O)O)cc2)c1C(C)C,37.5,2.3,
CCOC(=O)c1c(-c2ccccc2)nc(=O)n(Cc2ccc(C(=O)/C=C(\O)C(=O)O)cc2)c1C,> 111,2.4,
CCOC(=O)c1c(-c2ccc(F)cc2)nc(=O)n(Cc2ccc(C(=O)/C=C(\O)C(=O)O)cc2)c1C,17.4,1.3,
CCOC(=O)c1c(CC)nc(SCc2ccc(C(=O)/C=C(\O)C(=O)O)cc2)nc1-c1ccc(F)cc1,29.3,0.92,
CCOC(=O)c1c(Cc2ccccc2)nc(=O)n(Cc2ccc(C(=O)/C=C(\O)C(=O)OC(C)C)cc2)c1C,,,EC50 [3]: 17.2 µM; CC50 (PBMC): 77 µM; CC50 (CCRF-CEM): 7.3 µM; CC50 (Vero): 32.9 µM
CCOC(=O)c1c(-c2ccc(OC)cc2)nc(=O)n(Cc2ccc(C(=O)/C=C(\O)C(=O)O)cc2)c1-c1ccccc1,17.2,1.9,
CCOC(=O)c1c(-c2ccc(F)cc2)nc(=O)n(Cc2ccc(C(=O)/C=C(\O)C(=O)O)cc2)c1CC,35,1.1,
CCOC(=O)c1c(-c2ccccc2)nc(=O)n(Cc2ccc(Cc3cccc(C(=O)/C=C(\O)C(=O)OC(C)C)c3)cc2)c1CC,,,EC50 [3]: 36.8 µM; CC50 at 120 h [4]: 47.6 µM; CC50 at 120 h [5]: 8.9 µM; CC50 at 120 h [6]: > 100 µM
Cc1cn([C@H]2C[C@H](N=[N+]=[N-])[C@@H](CO)O2)c(=O)[nH]c1=O [ZIDOVUDINE],,,CC50 at 120 h [4]: > 100 µM; CC50 (CCRF-CEM): 56.1 µM; CC50 (Vero): 39.5 µM
CCOC(=O)c1c(-c2ccccc2)nc(SCc2ccc(C(=O)/C=C(\O)C(=O)O)cc2)nc1-c1ccc(F)cc1,22,2.8,
CCOC(=O)c1c(-c2ccccc2)nc(=O)n(Cc2ccc(C(=O)/C=C(\O)C(=O)O)cc2)c1CC,19.1,0.64,
CCOC(=O)c1c(CC)nc(SCc2ccc(C(=O)/C=C(\O)C(=O)O)cc2)nc1-c1ccccc1,21.1,2.23,
CCOC(=O)c1c(-c2ccc(OC)cc2)nc(=O)n(Cc2ccc(C(=O)/C=C(\O)C(=O)OC(C)C)cc2)c1-c1ccccc1,,,EC50 [3]: 80.6 µM; CC50 at 120 h [4]: > 100 µM; CC50 at 120 h [5]: 25.3 µM; CC50 at 120 h [6]: > 100 µM
CCOC(=O)c1c(-c2ccc(OC)cc2)nc(=O)n(Cc2ccc(C(=O)/C=C(\O)C(=O)O)cc2)c1CC,72,5.6,
CCOC(=O)c1c(-c2ccc(F)cc2)nc(=O)n(Cc2ccc(C(=O)/C=C(\O)C(=O)O)cc2)c1C(C)C,40,3.6,
CCOC(=O)c1c(-c2ccccc2)nc(SCc2ccc(C(=O)/C=C(\O)C(=O)O)cc2)nc1-c1ccccc1,30,6.1,
CCOC(=O)c1c(Cc2ccccc2)nc(=O)n(Cc2ccc(C(=O)/C=C(\O)C(=O)O)cc2)c1C,16.9,0.19,
CCOC(=O)c1c(-c2cc(C)cc(C)c2)nc(=O)n(Cc2ccc(C(=O)/C=C(\O)C(=O)O)cc2)c1-c1ccccc1,16.3,1.3,
CCOC(=O)c1c(-c2ccc(F)cc2)nc(=O)n(Cc2ccc(C(=O)/C=C(\O)C(=O)O)cc2)c1-c1ccccc1,16.6,2.4,
CCOC(=O)c1c(-c2ccc(OC)cc2)nc(=O)n(Cc2ccc(C(=O)/C=C(\O)C(=O)O)cc2)c1C(C)C,19.2,3.3,
CCOC(=O)c1c(CC)nc(SCc2ccc(C(=O)/C=C(\O)C(=O)OC(C)C)cc2)nc1-c1ccc(F)cc1,,,EC50 [3]: 25.6 µM; CC50 (PBMC): 43.2 µM; CC50 (CCRF-CEM): 5.2 µM; CC50 (Vero): 39.5 µM
CCOC(=O)c1c(-c2ccccc2)nc(=O)n(Cc2ccc(C(=O)/C=C(\O)C(=O)O)cc2)c1-c1ccccc1,18.4,2,
CCOC(=O)c1c(CC)nc(SCc2ccc(C(=O)/C=C(\O)C(=O)O)cc2)nc1-c1ccc(OC)cc1,30.7,2.27,
